Test [1] concerns Mus musculus. Description: Analgesic activity in ICR mouse assessed as increase in pain threshold at 0.15 mmol/kg, po after 120 mins by tail flick method (reference value: 8.09 +/- 13.28 %). The class given is functional.
For test [2], the system named is Mus musculus. Kind of test: Antiinflammatory activity in ICR mouse assessed as inhibition of xylene-induced ear edema at 0.15 mmol/kg, po administered 30 mins before xylene challenge measured after 2 hrs relative to control. The class given is functional. In outline:
(§1)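 Male ICR mice (20 ± 2 g), randomised to test, vehicle (CMC) and aspirin (10 mg/kg oral) groups. Test agents given orally as CMC suspension. After 30 min, 0.03 mL xylene applied to both faces of the right ear, left ear as control. At 2 h mice were killed and 7 mm ear punches weighed. Edema is the right-minus-left weight, and inhibition is taken against vehicle.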

Test [3] deals with Mus musculus. Description: Analgesic activity in ICR mouse assessed as increase in pain threshold at 0.15 mmol/kg, po after 90 mins by tail flick method (reference value: 7.53 +/- 11.54 %). The class given is functional. (In general: In hot-plate and tail-flick tests a longer latency is read as antinociception.)
The test system of test [4] is Mus musculus. Description: Analgesic activity in ICR mouse assessed as increase in pain threshold at 0.15 mmol/kg, po after 180 mins by tail flick method (reference value: 8.75 +/- 9.73 %). The class given is functional.
Test [5] relates to Mus musculus. Description: Analgesic activity in ICR mouse assessed as increase in pain threshold at 0.15 mmol/kg, po after 150 mins by tail flick method (reference value: 9.02 +/- 12.19 %). The class given is functional.
In test [6] the test system is Mus musculus. Description: Analgesic activity in ICR mouse assessed as increase in pain threshold at 0.15 mmol/kg, po after 30 mins by tail flick method (reference value: 5.03 +/- 10.26 %). The class given is functional.
Test [7] concerns Mus musculus. Description: Analgesic activity in ICR mouse assessed as increase in pain threshold at 0.15 mmol/kg, po after 60 mins by tail flick method (reference value: 7.45 +/- 8.03 %). The class given is functional.
The subject of test [8] is Mus musculus. Description: Antiinflammatory activity in po dosed ICR mouse assessed as inhibition of xylene-induced ear edema administered 30 mins before xylene challenge measured after 2 hrs. The class given is functional, organism-based. In outline:
as §1

In test [9] the test system is Mus musculus. Kind of test: Antiinflammatory activity in ICR mouse assessed as inhibition of xylene-induced ear edema at 0.10 mmol/kg, po administered 30 mins before xylene challenge measured after 2 hrs relative to control. The class given is functional. Put shortly: as §1
Test [10] has as its system Mus musculus. Description: Antiinflammatory activity in ICR mouse assessed as inhibition of xylene-induced ear edema at 0.05 mmol/kg, po administered 30 mins before xylene challenge measured after 2 hrs relative to control. The class given is functional. In outline:
as §1

Each structure is given as a SMILES string. Non-standard residues stand in square brackets, D forms with d. Residues, ends and D or L forms follow the SMILES beside them. Tpi = O=C(O)[C@@H]1Cc2c([nH]c3ccccc23)CN1

For `CC(C)[C@H](NC(=O)[C@@H]1Cc2c([nH]c3ccccc23)CN1)C(=O)N[C@@H](Cc1ccccc1)C(=O)N[C@@H](Cc1c[nH]c2ccccc12)C(=O)O` (H-[Tpi]VFW-OH), the Activity in the test with Mus musculus [1] worked out at 35.79%; in the test with Mus musculus [3], 47.36%; in the test on Mus musculus [4], 16.03%; in the test on Mus musculus [5], 25.88%; with Mus musculus [6] it was 39.47%; with Mus musculus [7] it was 45.77%. Besides, the inhibition in vivo (usually the percentage by which the read-out fell short of the control) at 150 µmol/kg in the test with Mus musculus [2] came out at 43.6%.
Regarding `O=C(O)CC[C@H](NC(=O)[C@@H]1Cc2c([nH]c3ccccc23)CN1)C(=O)N[C@@H](Cc1ccccc1)C(=O)N[C@@H](Cc1c[nH]c2ccccc12)C(=O)O` (H-[Tpi]EFW-OH), the Activity is on record as 39.23% in the test on Mus musculus [1]; 29.25% in the test on Mus musculus [3]; 12.32% with Mus musculus [4]; 12.25% in the test with Mus musculus [5]; 18.24% in the test with Mus musculus [6]; 17.23% in the test with Mus musculus [7]. In the test on Mus musculus [2], the inhibition in vivo at 150 µmol/kg came to 28.4%.
As to `C[C@H](NC(=O)[C@@H]1Cc2c([nH]c3ccccc23)CN1)C(=O)N[C@@H](Cc1ccccc1)C(=O)N[C@@H](Cc1c[nH]c2ccccc12)C(=O)O` (H-[Tpi]AFW-OH), the Activity is 42.03% in the test on Mus musculus [1]; 46.48% in the test on Mus musculus [3]; 19.22% in the test on Mus musculus [4]; 28.79% in the test on Mus musculus [5]; 37.58% with Mus musculus [6]; 48.23% in the test with Mus musculus [7]. Further, the inhibition in vivo at 150 µmol/kg in the test with Mus musculus [2] was 52.7%. The inhibition result in the test with Mus musculus [8] is “Dose-dependent effect”. Also, the inhibition in vivo at 100 µmol/kg in the test with Mus musculus [9] was found to be 44.8%. In the test with Mus musculus [10], the inhibition in vivo at 50 µmol/kg stood at 32.6%.
Take `O=C(CNC(=O)[C@@H]1Cc2c([nH]c3ccccc23)CN1)N[C@@H](Cc1ccccc1)C(=O)N[C@@H](Cc1c[nH]c2ccccc12)C(=O)O` (H-[Tpi]GFW-OH): the Activity with Mus musculus [1] is on record as 49.09%; in the test with Mus musculus [3], 46.45%; in the test with Mus musculus [4] it was 14.36%; with Mus musculus [5], 22.37%; in the test with Mus musculus [6], 10.36%; in the test with Mus musculus [7] it was 40.78%. Moreover, the inhibition in vivo at 150 µmol/kg in the test with Mus musculus [2] was found to be 37.5%.
Regarding `O=C(O)C[C@H](NC(=O)[C@@H]1Cc2c([nH]c3ccccc23)CN1)C(=O)N[C@@H](Cc1ccccc1)C(=O)N[C@@H](Cc1c[nH]c2ccccc12)C(=O)O` (H-[Tpi]DFW-OH), the Activity in the test on Mus musculus [1] is reported as 40.67%; in the test on Mus musculus [3], 34.55%; in the test on Mus musculus [4], 18.77%; in the test on Mus musculus [5], 13.54%; with Mus musculus [6], 22.17%; with Mus musculus [7], 28.12%. The inhibition in vivo at 150 µmol/kg in the test with Mus musculus [2] was 40%.
For the molecule `O=C(O)[C@H](Cc1c[nH]c2ccccc12)NC(=O)[C@H](Cc1ccccc1)NC(=O)[C@H](CO)NC(=O)[C@@H]1Cc2c([nH]c3ccccc23)CN1` (H-[Tpi]SFW-OH), the Activity in the test on Mus musculus [1] was 38.45%; with Mus musculus [3], 44.13%; in the test on Mus musculus [4], 25.07%; in the test on Mus musculus [5] it was 26.47%; with Mus musculus [6], 30.56%; in the test with Mus musculus [7] it was 42.32%. Also, the inhibition in vivo at 150 µmol/kg with Mus musculus [2] is 45.7%.
For the molecule `NC(=O)C[C@H](NC(=O)[C@@H]1Cc2c([nH]c3ccccc23)CN1)C(=O)N[C@@H](Cc1ccccc1)C(=O)N[C@@H](Cc1c[nH]c2ccccc12)C(=O)O` (H-[Tpi]NFW-OH), the Activity came out at 39.25% in the test on Mus musculus [1]; 34.56% in the test on Mus musculus [3]; 19.45% in the test with Mus musculus [4]; 22.12% with Mus musculus [5]; 21.24% with Mus musculus [6]; 45.23% with Mus musculus [7]. Also, the inhibition in vivo at 150 µmol/kg in the test on Mus musculus [2] turned out to be 55.8%.
For the molecule `CC(C)C[C@H](N)C(=O)N[C@@H](Cc1ccccc1)C(=O)N[C@@H](Cc1c[nH]c2ccccc12)C(=O)O` (H-Leu-Phe-Trp-OH), the Activity with Mus musculus [1] was 18.92%; in the test with Mus musculus [3] it was 20.13%; in the test on Mus musculus [4], 7.98%; with Mus musculus [5], 9.77%; in the test on Mus musculus [6], 25.38%; with Mus musculus [7], 28.79%.
With `NC(=O)CC[C@H](NC(=O)[C@@H]1Cc2c([nH]c3ccccc23)CN1)C(=O)N[C@@H](Cc1ccccc1)C(=O)N[C@@H](Cc1c[nH]c2ccccc12)C(=O)O` (H-[Tpi]QFW-OH), the Activity in the test with Mus musculus [1] is given as 32.33%; in the test on Mus musculus [3], 51.25%; with Mus musculus [4], 22.45%; in the test with Mus musculus [5] it was 18.32%; with Mus musculus [6], 41.83%; in the test on Mus musculus [7] it was 47.33%. Also, in the test with Mus musculus [2], the inhibition in vivo at 150 µmol/kg came out at 42.4%.
For the molecule `NCCCC[C@H](N)C(=O)N[C@@H](Cc1ccccc1)C(=O)N[C@@H](Cc1c[nH]c2ccccc12)C(=O)O` (H-Lys-Phe-Trp-OH), the Activity is on record as 20.14% in the test on Mus musculus [1]; 23.47% in the test on Mus musculus [3]; 8.41% with Mus musculus [4]; 11.23% in the test on Mus musculus [5]; 20.16% with Mus musculus [6]; 25.43% in the test with Mus musculus [7].
As for `O=C(O)[C@H](Cc1c[nH]c2ccccc12)NC(=O)[C@H](Cc1ccccc1)NC(=O)[C@H](Cc1c[nH]c2ccccc12)NC(=O)[C@@H]1Cc2c([nH]c3ccccc23)CN1` (H-[Tpi]WFW-OH), the Activity amounted to 28.55% in the test on Mus musculus [1]; 35.19% with Mus musculus [3]; 14.23% in the test with Mus musculus [4]; 16.69% in the test on Mus musculus [5]; 35.05% in the test on Mus musculus [6]; 36.45% with Mus musculus [7]. The inhibition in vivo at 150 µmol/kg with Mus musculus [2] came to 51.5%.
In the case of `O=C(O)[C@H](Cc1c[nH]c2ccccc12)NC(=O)[C@H](Cc1ccccc1)NC(=O)[C@H](Cc1ccccc1)NC(=O)[C@@H]1Cc2c([nH]c3ccccc23)CN1` (H-[Tpi]FFW-OH), the Activity with Mus musculus [1] turned out to be 45.46%; in the test on Mus musculus [3] it was 40.56%; with Mus musculus [4], 15.32%; in the test on Mus musculus [5] it was 21.12%; in the test on Mus musculus [6], 31.34%; in the test with Mus musculus [7], 37.2%. The inhibition in vivo at 150 µmol/kg in the test on Mus musculus [2] came to 48.2%.
Turning to `C[C@@H](O)[C@H](NC(=O)[C@@H]1Cc2c([nH]c3ccccc23)CN1)C(=O)N[C@@H](Cc1ccccc1)C(=O)N[C@@H](Cc1c[nH]c2ccccc12)C(=O)O` (H-[Tpi]TFW-OH), the Activity stood at 42.43% with Mus musculus [1]; 40.36% with Mus musculus [3]; 19.25% in the test on Mus musculus [4]; 23.19% in the test on Mus musculus [5]; 30.75% with Mus musculus [6]; 38.2% with Mus musculus [7]. Moreover, the inhibition in vivo at 150 µmol/kg in the test with Mus musculus [2] was 50.6%.
In the case of `O=C(O)[C@H](Cc1c[nH]c2ccccc12)NC(=O)[C@H](Cc1ccccc1)NC(=O)[C@H](Cc1cnc[nH]1)NC(=O)[C@@H]1Cc2c([nH]c3ccccc23)CN1` (H-[Tpi]HFW-OH), the Activity in the test on Mus musculus [1] is given as 39.38%; with Mus musculus [3], 22.23%; in the test with Mus musculus [4], 13.29%; with Mus musculus [5], 24.33%; with Mus musculus [6] it was 37.25%; with Mus musculus [7], 32.19%. Also, the inhibition in vivo at 150 µmol/kg in the test with Mus musculus [2] is 57.6%.
As to `CC[C@H](C)[C@H](NC(=O)[C@@H]1Cc2c([nH]c3ccccc23)CN1)C(=O)N[C@@H](Cc1ccccc1)C(=O)N[C@@H](Cc1c[nH]c2ccccc12)C(=O)O` (H-[Tpi]IFW-OH), the Activity is 27.32% with Mus musculus [1]; 41.23% in the test on Mus musculus [3]; 16.13% in the test with Mus musculus [4]; 15.25% in the test with Mus musculus [5]; 33.01% with Mus musculus [6]; 38.01% in the test with Mus musculus [7]. Moreover, the inhibition in vivo at 150 µmol/kg in the test with Mus musculus [2] was determined as 56.4%.
On to `O=C(O)[C@H](Cc1c[nH]c2ccccc12)NC(=O)[C@H](Cc1ccccc1)NC(=O)[C@@H]1CCCN1C(=O)[C@@H]1Cc2c([nH]c3ccccc23)CN1` (H-[Tpi]PFW-OH), for which the Activity in the test with Mus musculus [1] is 18.79%; in the test on Mus musculus [3], 21.35%; with Mus musculus [4] it was 15.68%; in the test on Mus musculus [5] it was 25.05%; in the test with Mus musculus [6], 23.17%; in the test on Mus musculus [7], 49.74%. Besides, the inhibition in vivo at 150 µmol/kg in the test with Mus musculus [2] was 47.3%.
Turning to `CC(=O)Oc1ccccc1C(=O)O` [ASPIRIN], the Activity in the test with Mus musculus [1] was determined as 33.24%; in the test on Mus musculus [3], 41.23%; with Mus musculus [4] it was 21.72%; in the test with Mus musculus [5] it was 30.41%; in the test on Mus musculus [6] it was 32.85%; in the test with Mus musculus [7], 38.45%.

These data come from ChEMBL document CHEMBL1781989, “Novel β-carboline-tripeptide conjugates attenuate mesenteric ischemia/reperfusion injury in the rat” (2011).
